Results on one compound are retold here after ChEMBL document CHEMBL3259554, “Discovery, synthesis, and optimization of antimalarial 4(1H)-quinolone-3-diarylethers” (J Med Chem, 2014).

Some results are limits rather than exact numbers.

Data set [1] relates to Plasmodium falciparum. Put plainly: Antimalarial activity against chloroquine-sensitive Plasmodium falciparum D6 MRA-285 infected in human red blood cells assessed as suppression of parasitemia after 72 hrs by SYBR Green I-based fluorescence method. To be noted: D6 MRA-285, 72 h. It is filed as functional, organism-based. An outline of the steps: (§1)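 Asynchronous parasites in human erythrocytes, RPMI-1640 with HEPES, hypoxanthine, glucose, glutamine, 0.5% Albumax II; 2% hematocrit, 0.2% initial parasitemia. Triplicate 2-fold dilutions from 1 μM (lower start if needed), 72 h at 37 °C under 5% O2/5% CO2/90% N2. SYBR Green I dye-detergent added, 1 h dark at room temperature, fluorescence read. EC50 averaged over at least three determinations.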

The nature of data set [2]: Antimalarial activity against multidrug-resistant Plasmodium falciparum Dd2 MRA-156 infected in human red blood cells assessed as suppression of parasitemia after 72 hrs by SYBR Green I-based fluorescence method. In kind it is functional. In short, it runs like this: as §1
The test system of data set [3] is Plasmodium falciparum. Put plainly: Antimalarial activity against atovaquone-resistant clinical isolate Plasmodium falciparum TM90-C2B infected in human red blood cells assessed as suppression of parasitemia after 72 hrs by SYBR Green I-based fluorescence method. In kind it is functional, organism-based. An outline of the steps:
as §1

Data set [4] concerns HepG2. Put plainly: Cytotoxicity against human HepG2 cells after 24 hrs incubation by Alamar Blue assay. In kind it is cell-based. To be noted: HepG2, 24 h. An outline of the steps: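 HepG2 cells grown in RPMI-1640 with 10% FBS and seeded at 2 × 10⁴ cells/well, attached overnight. Drug serially diluted from 10 mM DMSO stocks to 2.5 nM–10 μM and incubated 24–36 h. Medium then replaced and cells kept a further 24 h. Resazurin added (final 10 μM) for 3 h, fluorescence read at ex 560/em 590 nm. Run in triplicate; IC50 by nonlinear logistic regression.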
On the technique in general: Resazurin is reduced to fluorescent resorufin, in cell work by metabolically active cells.

Data set [5] in a line: Inhibition of human cytochrome bc1 complex derived from HEK293 cell mitochondria using 50 uM decylubiquinol as substrate. In short, it runs like this:
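Mitochondria isolated from HEK-293 cells by Dounce homogenization and differential centrifugation, dispersed in 2 mg/mL dodecyl maltoside for 45 min on ice, then clarified. Baseline-subtracted initial rates expressed as a fraction of uninhibited control.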

The subject of data set [6] is Plasmodium yoelii. Put plainly: Antimalarial activity against Plasmodium yoelii MR4 MRA-428 infected in mouse CF1 assessed as reduction on parasite burden administered through oral gavage once daily for 4 days. In kind it is functional. To be noted: MR4 MRA-428, po, 96 h. In short, it runs like this: (§2)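 P. yoelii-infected mice, randomly grouped in fours; dosing began day after inoculation (day 1), once daily by oral gavage in PEG-400 for four successive days; initial doses 0.1, 0.3, 1.0, 3.0, 10 mg/kg/day, range adjusted as needed. Day-5 Giemsa-smear parasitemia vs drug-free controls; ED50 derived graphically. Cure = parasite free 30 days after last dose; cure dose termed non-recrudescence dose.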

In data set [7] the test system is Plasmodium yoelii. Nature of the data set: Antimalarial activity against Plasmodium yoelii MR4 MRA-428 infected in mouse CF1 assessed as dose required to achieve cure measured as 30 days survival administered through oral gavage once daily for 4 days. It is filed as functional. In short, it runs like this:
as §2

The subject of data set [8] is Liver microsome. Put plainly: Metabolic stability in rat liver microsomes. It is filed as ADME. In short, it runs like this: (§3)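 Compound at 1 μM incubated at 37 °C with liver microsomes (0.4 mg protein/mL) in 0.1 M phosphate pH 7.4. Started with an NADPH-regenerating system plus MgCl₂ and quenched with cold acetonitrile at time points up to 60 min. Parent loss followed by LC-MS and fitted to first-order decay to give half-life and intrinsic clearance. E_H used liver blood flow of 20.7 (human) or 55.2 (rat) mL/min/kg.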
Background: Liver microsomes are vesicles of endoplasmic reticulum, rich in cytochrome P450 enzymes.

The test system of data set [9] is Liver microsome. Nature of the data set: Metabolic stability in human liver microsomes. In kind it is ADME. In short, it runs like this:
as §3

A short description of data set [10]: Inhibition of cytochrome bc1 complex isolated from trophozoite stage Plasmodium falciparum. An outline of the steps: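 P. falciparum mitochondrial preparation assayed for cytochrome c reductase at 35 °C in a stirred cuvette. Buffer: 100 μM decylubiquinol, 100 μM horse heart cytochrome c, 0.1 mg/mL dodecyl maltoside, 60 mM HEPES pH 7.4, 10 mM malonate, 1.0 mM EDTA, 2.0 mM KCN. Baseline subtracted from the initial rate; activity expressed as a fraction of uninhibited control.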

The nature of data set [11]: Selectivity ratio of IC50 for human cytochrome bc1 complex to EC50 for Plasmodium falciparum cytochrome bc1 complex.

As a reminder, the EC50 is the concentration giving half of the maximal effect. In general, IC50 refers to the concentration at which inhibition is half-maximal. Low values mean higher potency, high ones lower potency. Usually ED50 stands for the dose at which the effect has come halfway, by size or by number of responders. For `COc1cc2[nH]c(C)c(-c3ccc(Oc4ccc(OC(F)(F)F)cc4)cc3)c(=O)c2cc1Cl`, the 50% effective concentration (EC50) in data set [1] came to 2.2 nM; in [2] it was 2.5 nM; in [3], 1.4 nM; in data set [10], 0.56 nM. Moreover, the half-inhibitory concentration (IC50) in data set [4] and in data set [5] was greater than 10000 nM throughout. The ED50 in data set [6] worked out at 0.02 mg/kg/day. The ED90 in data set [6] was determined as 0.06 mg/kg/day. For the same compound, in data set [7], the NRD came to 0.3 mg/kg/day. Also, the Stability entry in [8] and in [9] was “Stable” throughout. The Ratio IC50/EC50 in data set [11] is greater than 20000.
